Results: ChEMBL document CHEMBL3232958, “Antiproliferative and uncoupling effects of delocalized, lipophilic, cationic gallic acid derivatives on cancer cell lines. Validation in vivo in singenic mice” (J Med Chem, 2014)
The source made the active and inactive calls. The calls are words filed in the database; no cut-off is given here.

How the values were obtained:
[1] = Uncoupling respiration effect in mouse TA3/Ha cells after 2 mins by polarographic analysis in presence of FCCP; assay type: functional
In short: (§1)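 Polarographic respiration of digitonin-permeabilized cells (0.013 μg/mg protein; 2.5 mg protein/mL) in PBS pH 7.4 with 10 mM succinate and 1 μg/mL oligomycin. Cations added in 3 μL DMSO. Atractyloside 5 nmol/mg protein was added before succinate. FCCP added at the end: 0.15 μM for TA3, 0.25 μM for TA3-MTX-R. Slope and K0.5 taken from log–log linear regression; at least three experiments.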

[2] = tested on: TA3/Ha; assay: Induction of apoptosis in mouse TA3/Ha cells assessed as early stage apoptotic cells at 0.5 uM after 24 to 48 hrs using annexin V/propidium iodide staining by flow cytometry; assay type: functional, cell-based
In short: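 Annexin V-FITC/PI flow cytometry on 1 × 10^5 cells/mL treated for 24 and 48 h at 37 °C, 5% CO2. 5 min staining at room temperature; 5000 events recorded. Early apoptosis scored as annexin V+/PI−. Staurosporine 10 μM as positive control; at least three experiments, ANOVA with Bonferroni test.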

[3] = Toxicity in mouse TA3/Ha cells assessed as cell membrane integrity after 24 hrs using propidium iodide by flow cytometry; assay type: cell-based; settings: 2 to 4 h, in the assay text read “after 2 to 4 hrs” for “after 24 hrs”
In short: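 Membrane integrity by PI uptake on flow cytometry. Cells were seeded, grown for 24 h at 37 °C, 5% CO2, then given fresh medium with cation for 2 and 4 h before PI was added. Mean ± SEM of at least three experiments.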

[4] = tested on: TA3/Ha; assay: Reduction of ATP level in mouse TA3/Ha cells after 2 hrs by CellTiter-Glo luminescent assay; assay type: functional, cell-based
In short: (§2)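 CellTiter-Glo luminescence on 2 × 10^5 cells/mL incubated with cation for 2 h. Aliquot held 10 min at room temperature in the dark before reading; at least three experiments.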

[5] = tested on: CCRF-CEM; assay: Cytotoxicity against human CCRF-CEM cells after 48 hrs by neutral red assay; assay type: functional, cell-based
In short: (§3)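 Neutral red uptake after 48 h exposure at 37 °C, 5% CO2. Seeding: 1 × 10^5 cells/mL for TA3, TA3-MTX-R and CCRF-CEM; 4 × 10^4 cells/mL for MM3MG. Dye at 100 μg/mL for 2 h, then ethanol/acetic acid extraction and absorbance at 540 nm. IC50 from variable-slope sigmoidal dose–response fit; at least three independent experiments in triplicate, mean ± SEM.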

[6] = Cytotoxicity against mouse multidrug-resistant TA3-MTX-R cells after 48 hrs by neutral red assay; assay type: functional, cell-based; in short: as §3
[7] = tested on: TA3/Ha; assay: Reduction of ATP level in mouse TA3/Ha cells at 1 to 20 uM after 2 hrs by CellTiter-Glo luminescent assay; assay type: functional, cell-based; in short: as §2
[8] = Cytotoxicity against mouse TA3/Ha cells after 48 hrs by neutral red assay; assay type: functional, cell-based; in short: as §3
[9] = tested on: TA3/Ha; assay: Induction of apoptosis in mouse TA3/Ha cells assessed as caspase 3 activation at 0.5 uM after 24 hrs by Western blot analysis; assay type: functional, cell-based
In short: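 Caspase 3 measured by Western blot. RIPA lysates, 50 μg protein run on 12% SDS–PAGE. Anti-caspase 3 (1:1000) and tubulin loading control (1:10000) overnight at 4 °C; HRP secondary for 2 h. ECL detection and densitometry.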

[10] = Uncoupling respiration effect in mouse TA3-MTX-R cells after 2 mins by polarographic analysis in presence of FCCP; assay type: functional; in short: as §1
[11] = tested on: TA3/Ha; assay: Cytotoxicity against mouse TA3/Ha cells up to 24 hrs by lactate dehydrogenase assay; assay type: functional, cell-based
In short: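 LDH release measured with a kit on 2 × 10^5 cells/mL incubated at 37 °C, 5% CO2, 90% humidity. Supernatant taken after centrifugation at 600g for 3 min, then 30 min with reaction mix at room temperature; absorbance read at 450 nm.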

[12] = Cytotoxicity against mouse MM3MG cells after 48 hrs by neutral red assay; assay type: cell-based; in short: as §3
[13] = tested on: TA3/Ha; assay: Decrease of mitochondrial transmembrane potential in mouse TA3/Ha cell mitochondria at 0.2 nmol after 5 mins by safranin and JC-1 staining; assay type: functional
In short: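 Mitochondria isolated from TA3/Ha tumour cells (washed, BSA-free), 1.0 mg/mL protein. Safranin 20 μM, read 5 min; then 2 mM glutamate + 2 mM malate, read 5 min; then cation added. ΔΨm followed as ΔA511−533nm spectrophotometrically.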

[14] = tested on: TA3/Ha; assay: Increase of oxygen consumption in mouse TA3/Ha cell mitochondria using glutamate and malate as substrate at 10^-4 M after 2 mins by polarographic analysis; assay type: functional
In short: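 Clark electrode polarography of isolated mitochondria (1.0 mg/mL) at 25 °C. Medium: sucrose/KCl, 3 mM phosphate, Hepes pH 7.0, 2 mM MgCl2. Substrates 2 mM glutamate + 2 mM malate; 0.5 mM ADP, oligomycin and KCN also used.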

SMILES | K0.5 [1] | Activity [2] | Activity [3] | Activity [4] | IC50 [5] [µM] | IC50 [6] [µM] | Activity [7] | IC50 [8] [µM] | Activity [9] | K0.5 [10] | Activity [11] | IC50 [12] [µM] | Activity [13] | Activity [14]
O=C(OCCCCCCCCCCCC[P+](c1ccccc1)(c1ccccc1)c1ccccc1)c1cc(O)c(O)c(O)c1.[Br-] | 2.9 ×10⁻⁵ M | Active | Non-toxic | Dose-dependent effect | 0.58 | 1.2 | Active | 0.74 | inactive | 3.1 ×10⁻⁵ M | Active | 1.38 |  | 
N#CC(C#N)=NNc1cccc(Cl)c1 |  |  |  |  |  |  |  |  |  |  |  |  | Active | 
O=C(OCCCCCCCC[P+](c1ccccc1)(c1ccccc1)c1ccccc1)c1cc(O)c(O)c(O)c1.[Br-] | 2.25 ×10⁻⁴ M | Active | Non-toxic | Dose-dependent effect | 34.6 | 14.4 | Active | 13.4 | inactive | 1.91 ×10⁻⁴ M | Active | 29.4 |  | Active
CCCCCCCCOC(=O)c1cc(O)c(O)c(O)c1 [OCTYL_GALLATE] |  |  |  |  | 58.5 | 29.8 |  | 35.9 |  |  |  | > 200 |  | 
O=C(OCCCCCCCCCCC[P+](c1ccccc1)(c1ccccc1)c1ccccc1)c1cc(O)c(O)c(O)c1.[Br-] |  | Active | Non-toxic | Dose-dependent effect | 19.8 | 3.7 | Active | 6.4 | inactive |  | Active | 14.3 |  | 
